DENV2 CPE rescue = protects cells from dengue virus 2 cytopathic effect; CPE inhibition, % at 9.99 µM; DENV2-infected cells, cytopathic effect rescue, plate reader; 350,000 tested, 1.7% active; in the data active = CPE inhibition above about 20%, passing the limit was not always enough; inconclusive = no clear call, values can overlap the other calls; tested in BHK-21 cells;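 also: 0% = median of neutral control wells and 100% = median of positive control wells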
PfHsp90 yeast 2 = growth inhibition of yeast expressing Plasmodium Hsp90. inhibition, % at 9.4 µM. 310,000 tested, 0.32% active. S. cerevisiae expressing PfHsp90, BacTiter-Glo ATP, 48 h; yeast lacking PDR1 and PDR3 efflux regulators;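 active = every replicate shows inhibition above about 80%, whatever the replicate mean, limit read from the data; inconclusive = mean inhibition reaches the set limit but some replicate falls short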;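 also: 0% = DMSO neutral controls and 100% = 20 µM radicicol positive controls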
Cneo AK release = causes C. neoformans cell lysis; adenylate kinase release luminescence, 4 h; normalised: neutral wells 0, clomiphene wells 100; lysis activity, % at 15 µM; 360,000 tested, 0.2% active;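 active = mean lysis activity across replicates of at least 80%, whatever share of replicates individually reach that level; inactive = mean lysis activity below 80%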
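Test system: log-phase Cryptococcus neoformans yeast cells. Input: 5 × 10^6 yeast cells/mL. Medium: fresh YPD growth medium. Doses: single dose. Incubation: static 4 h at 37 °C with compound, 1 h detection. Measured by: luminescent adenylate kinase detection reagent. Read-out: signal increase indicating cell lysis. Benchmarks: Clomiphene.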
MLL AF4-AF9 inh = inhibitors of human MLL-AF4/AF9 interaction | P42568 | 350,000 tested, 0.47% active | inhibition, % at 10 µM | AID 651704 | AlphaScreen, biotin-AF4 peptide binding to FLAG-AF9;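 active = every replicate reaching a set inhibition limit, whatever the replicate mean, cut at about 25% in these data; inconclusive = mean inhibition reaches that limit but some replicates miss it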;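 also: 0% = plate neutral control median and 100% = total signal loss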
Target sequence (P42568 whole entry, looked up): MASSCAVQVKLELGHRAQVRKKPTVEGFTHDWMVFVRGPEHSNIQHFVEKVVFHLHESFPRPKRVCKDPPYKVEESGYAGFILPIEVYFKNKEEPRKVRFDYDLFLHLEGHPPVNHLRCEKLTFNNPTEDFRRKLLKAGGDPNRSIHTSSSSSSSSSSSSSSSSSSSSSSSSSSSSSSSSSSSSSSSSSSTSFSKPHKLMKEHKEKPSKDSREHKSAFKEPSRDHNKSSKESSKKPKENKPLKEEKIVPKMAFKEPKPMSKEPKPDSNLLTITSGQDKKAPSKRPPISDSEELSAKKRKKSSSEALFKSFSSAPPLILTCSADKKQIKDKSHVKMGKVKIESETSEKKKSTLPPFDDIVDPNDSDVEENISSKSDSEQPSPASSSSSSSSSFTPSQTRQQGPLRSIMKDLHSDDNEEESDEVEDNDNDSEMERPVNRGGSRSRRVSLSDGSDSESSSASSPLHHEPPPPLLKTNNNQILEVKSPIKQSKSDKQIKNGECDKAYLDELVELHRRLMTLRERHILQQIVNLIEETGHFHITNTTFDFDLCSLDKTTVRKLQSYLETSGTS
S100A4 MyoIIA = blocks human S100A4 binding to myosin IIA peptide; inhibition, % at 10.7 µM; S100A4/TAMRA-MyoIIA peptide fluorescence polarization; AID 652163; 360,000 tested, 0.14% active;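 active = mean inhibition of at least 70% across replicates, with every replicate also reaching that level; inconclusive = mean inhibition reaches 70% but some replicates fall short; inactive = mean inhibition below 70%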
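Assay system: human S100A4 monomer with TAMRA-labelled myosin IIA peptide / Buffer or medium: Calcium-containing HEPES buffer, pH 7.2 / Reagent: TAMRA-labelled myosin IIA heavy-chain peptide probe, 5 nM / Compound: one dose per compound / Timing: polarization read 5 min after assay mix addition, stable 5–60 min / Benchmarks: neutral control DMSO, positive control TFP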
Ecoli rRNA inh = inhibitors of bacterial rRNA selective over humanized ribosomes. E. coli WT GFP vs humanized-ribosome RFP mutants, fluorescence, 24 h; active compounds read low; DMSO median 0, no signal -100. GFP signal change (wild-type ribosome), % (no concentration beside the values). 350,000 tested, 1.6% active;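 active = significant combined selectivity score with lowered wild-type GFP, culture density cut under 30%, mutant RFP and density less affected; inactive = any of these conditions unmet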
Numbers without * were called inactive; ? = inconclusive; · = not tested or not shown. Sampled rows, rich in hits. Any-hit rate of the full collection: about 3.2%.

SMILES | DENV2 CPE rescue | PfHsp90 yeast 2 | Cneo AK release | MLL AF4-AF9 inh | S100A4 MyoIIA | Ecoli rRNA inh
O=[N+]([O-])c1ccc(N2CCN(S(=O)(=O)c3ccccc3[N+](=O)[O-])CC2)cc1N1CCc2ccccc2C1 | 112* | 1 | -1 | 2 | 13 | 1
O=C(c1ccccc1)N1CC[C@@H]2[C@H]1c1cc(C#Cc3cccnc3)ccc1N[C@@H]2CO | -2 | · | -7 | -1 | 33 | -11
CC1=NOC(=O)/C1=C/c1ccc(-c2ccc(Cl)cc2)o1 | · | 105* | -1 | · | · | ·
CCCc1ccc(Oc2cn[nH]c2-c2ccc(O)c(C)c2O)cc1 | · | 142* | 2 | · | · | ·
CCc1ccc(NC2=CC(=O)C(=O)c3ccccc32)cc1 | 8 | -98 | · | 10 | -2 | -24*
COc1ccc(S(=O)(=O)Nc2ccc3c(c2)CC(=O)N([C@H](C)CO)C[C@H](C)[C@H](CN(C)C(=O)Nc2cccc4ccccc24)O3)cc1 | -9 | · | -1 | 0 | -8 | -1
CC(C)=C(c1ccc(Cl)cc1)c1c(N)ncnc1N | 10 | · | 2 | -2 | 2 | -21*
COc1ccc(C#Cc2ccc([C@H]3[C@@H](CO)N4CCCCN(C(=O)Nc5ccccc5)C[C@@H]34)cc2)cc1 | 71* | · | 52 | -4 | 2 | 7
COc1ccc(-n2c(C)cc(C(=O)COC(=O)Cc3n[nH]c(=O)c4ccccc34)c2C)cc1 | -2 | -4 | · | 4 | 0 | -20
Cn1cccc1-c1cc(C(=O)N/N=C/c2ccc(F)cc2)[nH]n1 | 1 | -6 | -1 | 11 | 3 | -13
CO[C@@H]1CN(C)C(=O)c2cc(NC(=O)C3CC3)ccc2OC[C@@H](C)N(C(=O)c2ccccc2)C[C@H]1C | 7 | · | -1 | 0 | 5 | -3
COc1ccc2[nH]c3c(=O)n(CCCCC(=O)NCCN4CCCC4)c(=S)[nH]c3c2c1 | 0 | -3 | 7 | 10 | 2 | -29*
O=C(C[C@H]1CC[C@H]2[C@@H](COC[C@@H](O)CN2C(=O)c2cccnc2)O1)NCc1ccc(-c2ccccc2)cc1 | -2 | · | 0 | -3 | -39 | -6
COc1ccc2c3c([nH]c2c1)[C@H](CO)N(Cc1nccs1)CC31CN(C(=O)C2CCCC2)C1 | -1 | · | · | 1 | -6 | 2
Cc1ccc(NC(=O)c2ccc3c(c2)CCN3S(C)(=O)=O)cc1 | 30* | · | -1 | -1 | -12 | -12
CCCn1nc(NS(=O)(=O)c2ccccc2[N+](=O)[O-])c2cc3ccccc3nc21 | -5 | -5 | -4 | 1 | 1 | -21*
O=C(C[C@H]1C=C[C@@H](NC(=O)C2CCOCC2)[C@H](CO)O1)NCC1CC1 | 6 | · | 2 | -1 | 6 | 3
COc1ccc(S(=O)(=O)Nc2cccc3c2O[C@@H](CN(C)S(=O)(=O)c2cccs2)[C@H](C)CN([C@@H](C)CO)C3=O)cc1 | 2 | · | -2 | 0 | -6 | 1
COCC(=O)N1[C@H](CO)[C@H]2c3ccccc3NC[C@H]21 | 32* | · | 3 | 0 | -8 | 4
COc1ccc(N(C(=O)c2ccncc2)S(=O)(=O)c2ccc(Cl)cc2)cc1 | · | 97* | 0 | · | · | ·
CCCC(=O)N1CC2(CCN(C)CC2)c2c(n(C)c3cc(OC)ccc23)[C@@H]1CO | 64* | · | · | 2 | · | 5
C[C@@H]1CN([C@H](C)CO)C(=O)c2cc(C3=CCCC3)cnc2O[C@@H]1CN(C)Cc1cccnc1 | 2 | · | 2 | -2 | -30 | 7
O=C(C1CCCC1)N1CC[C@@H]2[C@H](CO)Nc3ccc(C4=CCCCC4)cc3[C@@H]21 | -4 | · | · | 34* | 0 | -32
C[C@H]1CN([C@@H](C)CO)C(=O)CCCn2cc(nn2)CO[C@@H]1CN(C)Cc1ccc(C(F)(F)F)cc1 | 8 | · | 82* | 0 | -3 | -1
OC[C@@H]1Nc2ccc(-c3ccccc3)cc2[C@H]2[C@@H]1CCN2Cc1ccc(F)cc1 | 49* | · | -1 | -3 | -9 | -12

From PubChem
